An excerpt weighted towards active compounds, which were near 1.4% of everything screened.
Casp6 inh – human caspase-6 inhibitors, primary screen, biochemical, VEID-R110 fluorescence, single point, set 2; P55212; purified caspase-6, Z-VEID-R110 cleavage fluorescence; inhibition, % at 12.5 µM; hit rate 0.53% among 350,000; AID 686996, 2013;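 active = mean inhibition across replicates at least about 35%, with every replicate also reaching that limit, limit read from the data; inconclusive = only one of the two criteria met; inactive = neither criterion met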;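 also: 0% = median of neutral control wells and 100% = no fluorescence left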
Target sequence (P55212 24-179 limits assumed): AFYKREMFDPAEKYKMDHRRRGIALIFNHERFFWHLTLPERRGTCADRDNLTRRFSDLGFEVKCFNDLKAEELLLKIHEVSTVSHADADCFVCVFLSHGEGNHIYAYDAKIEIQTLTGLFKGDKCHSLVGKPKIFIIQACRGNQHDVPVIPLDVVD
Target sequence (P55212 194-293 limits assumed): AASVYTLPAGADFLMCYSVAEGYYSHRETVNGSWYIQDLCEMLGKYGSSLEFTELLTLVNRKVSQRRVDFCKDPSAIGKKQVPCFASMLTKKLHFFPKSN
Vif inh – HIV Vif self-association inhibitors, primary screen, imaging, HEK293T, single point; HEK293T cells, Vif self-association by quenched fluorescence, 24 h; inhibition, % at 7.49 µM; hit rate 0.35% among 340,000; AID 602346, 2012; in the data active = inhibition above about 50%, passing the limit was not always enough; inconclusive = no clear call, values can overlap the other calls; inactive = below about 31%
Myeloid diff 2 – induction of myeloid progenitor differentiation, primary screen, cell-based, flow cytometry, MLPCN library; ER-HoxA9 myeloid progenitors, lysozyme-GFP differentiation; calls only at 10 µM; hit rate 1% among 360,000; AID 624256, 2012;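 active = normalized GFP-positive differentiation at or above the plate's own cutoff, the solvent-only control mean plus 3 SD; inconclusive = no clear call, values can overlap the other calls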;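 also: cells exposed to compound for four days before flow analysis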
T cell HTS – modulators of CD8 T cell-vesicle binding, primary screen, mouse 2C CD8+ T cells, flow cytometry; 2C CD8+ T cell-vesicle binding; hits give low values; response (vesicle binding), % at 7 µM; hit rate 0.068% among 330,000;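 active = response, share of CD8 T cells binding vesicles, and their 90th percentile fluorescence all below set limits, cut at about 80% in these data, passing the limit was not always enough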;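 also: values below 100% mean blocked vesicle binding to the CD8+ T cells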
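incubation = binding step 1.5 h, 37 °C, antibody labelling 20 min, ice | test system = 2C mouse CD8+ T cells | read-out basis = percent CD8+ FL2 mean versus row control | controls = Peptide-free naked vesicles (low) and QL9 vesicles with 0.7% DMSO vehicle (high) | detection = flow cytometry of vesicle-bound cells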
An asterisk follows results filed as active; i = inactive; ? = inconclusive; . = no result shown; + = active, no number.

SMILES | Casp6 inh | Vif inh | Myeloid diff 2 | T cell HTS
Cc1nnc(N/N=C/c2ccccc2O)n1N | 50.1* | 4.8 | i | 314.5
O=C(C[C@@H]1CC[C@@H]2[C@H](COC[C@H](O)CN2C(=O)c2cnccn2)O1)NCc1ccc(Oc2ccccc2)cc1 | 1.2 | . | . | .
COc1ccccc1-c1ccc2c(c1)O[C@H](CN(C)C(=O)c1ccccc1)[C@@H](C)CN([C@H](C)CO)S2(=O)=O | -1.6 | . | . | .
O=C(c1ccccc1)N1CC(=O)N2[C@H](C1)[C@@H](c1ccc(C#CCC3CCCC3)cc1)[C@@H]2CO | -1.1 | . | . | .
CCOc1ccc(S(=O)(=O)Nc2ccc(C(=O)N/N=C/c3c(C)nn(-c4ccccc4)c3N3CCCC3)cc2)cc1 | 62.2* | -4.5 | i | 406.0
C[C@H]1CN([C@@H](C)CO)C(=O)c2cccc(NC(=O)Nc3cccc4ccccc34)c2O[C@H]1CN(C)C(=O)Nc1ccc2c(c1)OCO2 | -4.3 | . | . | .
C[C@H](CO)N1C[C@H](C)[C@@H](CN(C)C(=O)Nc2ccc(C(F)(F)F)cc2)Oc2ccc(NS(=O)(=O)c3cn(C)cn3)cc2C1=O | -0.4 | -1.9 | + | 887.8
Cc1ncoc1C(=O)N1CCCC(C(=O)c2ccc(Oc3ccccc3)cc2)C1 (configuration not stated) | -0.1 | 61.4* | i | 178.4
O=C(CSc1cccc[n+]1[O-])Nc1ccc(Br)cc1Br | -1.7 | -0.7 | i | 278.3
O=C(O)c1cccc(-n2c(/C=C/c3ccccc3)nc3ccccc3c2=O)c1 | -3.2 | 5.0 | i | 221.3
C[C@H]1CN([C@@H](C)CO)S(=O)(=O)c2ccc(C#CCN(C)C)cc2O[C@@H]1CN(C)Cc1ccc2c(c1)OCO2 | 0.6 | . | . | .
Nc1ccc2nc(-c3ccccc3)cnc2c1 | 4.5 | ? | + | 476.3
COCC(=O)N1[C@H](C(=O)N2CCCCC2)[C@@H](CO)[C@@H]2Cn3c(ccc(C4=CCCC4)c3=O)[C@@H]21 | 1.4 | . | . | .
COc1ccc(NC(=O)CSc2nc(O)cc(=O)n2-c2ccc(OC)cc2)cc1 | 1.3 | 14.0 | + | 329.3
COC(=O)CC/C(O)=C1\C(=O)CC(C)(C)CC1=NCc1nc2ccccc2[nH]1 | 0.5 | 77.2* | i | 258.1
Cc1ccc(Cc2c(C)[nH]c(=S)[nH]c2=O)cc1 | -3.7 | 2.9 | i | 550.2
CCSc1ccc([C@@H]2[C@@H]3C(=O)N(C)C(=O)[C@@H]3[C@]3(C(=O)OC)CCCCN23)cc1OC | 2.0 | -1.8 | i | 0.0*
CC(Oc1ccc2c(-c3ccccc3)cc(=O)oc2c1)C(=O)NC(Cc1c[nH]c2ccc(O)cc12)C(=O)O (configuration not stated) | 14.2 | 8.6 | i | 586.2
C/C(=N\Nc1ccc(Cl)c(C(=O)O)c1)c1cccc2ccccc12 | . | 65.1* | i | 289.9
Fc1ccc(-c2cn(-c3ccccc3)c3[n+]2CCS3)cc1 | 1.4 | 0.9 | + | 370.3
COc1ccccc1NC(=S)N1CCN(C(=O)C2CCCO2)CC1 (configuration not stated) | -0.2 | 64.3* | i | 260.1
CCN(C(=O)COC(=O)CNC(=O)c1ccc2ccccc2c1)C1CCS(=O)(=O)C1 (configuration not stated) | 47.3* | -0.2 | i | 585.6
Cc1sc2nc3c4ccccc4c(NCc4ccco4)nn3c(=O)c2c1C | . | 7.9 | + | 189.4
NCCCCCC(=O)Nc1ccncc1 | -6.5 | 59.9* | i | 434.5
CC1CN(C(=O)CN2C(=O)NC3(CCCCCC3)C2=O)CC(C)O1 (configuration not stated) | . | -7.3 | i | 132.8
SMILES | Casp6 inh | Vif inh | Myeloid diff 2 | T cell HTS
Cc1ccccc1NC(=O)COC(=O)CCC(=O)c1cccs1 | 0.0 | 5.4 | i | .
O=C(/C=C/c1cc[n+](CC(=O)c2ccc3cccc4c3c2CC4)cc1)c1ccc2cccc3c2c1CC3 | . | 0.6 | + | 148.8
N#Cc1c(NC(=O)/C=C/c2ccco2)sc2c1CCCC2 | -3.3 | 0.9 | ? | 722.6
Cc1cccc(C)c1NC(=O)COc1ccc2c(C)c(Cc3ccccc3)c(=O)oc2c1C | -3.2 | 53.2* | i | 472.2
Cc1c(Cl)cccc1NC(=O)CC(C(=O)O)C1CCCO1 (configuration not stated) | . | 98.1* | i | 394.7
Cc1nnc(N/N=C/c2c(Cl)cccc2Cl)n1N | 4.3 | 4.7 | i | 266.4
COc1ccc(CNC(=O)c2sc(=O)n(Cc3cc(C(C)=O)ccc3OC)c2C)cc1 | -1.5 | -3.1 | i | .
O=C(NCCc1ccccc1)c1ccc(-c2ccc(F)c(F)c2)c2ccoc12 | -1.4 | -0.8 | i | .
CC[n+]1ccccc1/C=C/c1ccc(N(C)C)cc1 | -10.5 | -2.8 | ? | .
CC(C)NC(=O)N(C)C[C@H]1Oc2cc(C#C[C@H](C)O)ccc2S(=O)(=O)N([C@@H](C)CO)C[C@@H]1C | 2.5 | . | . | .
CSCC[C@H](NC(=O)OC(C)(C)C)C(=O)NCC1CCC(C(=O)N[C@@H](Cc2ccccc2)C(=O)O)CC1 (some centres not stated) | 0.6 | -6.2 | + | 79.1
CCOC(=O)C1CCCN(S(=O)(=O)c2ccc(C)cc2)C1 (configuration not stated) | . | -1.1 | i | 579.8
C[C@@H]1CN([C@H](C)CO)C(=O)c2cc(C3=CCCC3)cnc2O[C@@H]1CN(C)Cc1ccccc1F | 2.0 | . | . | .
C[C@H]1CN([C@@H](C)CO)C(=O)c2cccc(NS(C)(=O)=O)c2O[C@H]1CN(C)C(=O)Nc1ccc(F)cc1 | 0.2 | . | . | .
OC[C@H]1O[C@@H](n2cnc3c(NCc4ccco4)ncnc32)[C@H](O)[C@@H]1O | 1.7 | 6.0 | ? | .
Cc1ccc2ccc[n+](Cc3ccccc3)c2c1 | -0.9 | -8.6 | i | 196.2
CCc1ccc(OCC(=O)N/N=C(\C)c2ccc(O)cc2O)cc1 | -2.1 | 8.5 | + | 288.3
COc1ccc(OCCNS(=O)(=O)c2ccccc2)cc1 | . | 52.2* | i | 162.9
Cc1cc(/C=C2/C(=O)N(C)C(=S)N2C)c(C)n1C1CC1 | 4.2 | 9.1 | + | 117.4
Cc1ccc2c(c1)c1c(n2CC(O)CNC(C)(C)C)CCCC1 (configuration not stated) | 65.1* | -17.8 | i | .
CCOC(=O)C1(Cc2cccc(F)c2)CCN(Cc2nc(CC)[nH]c2C)CC1 | -8.6 | 85.1* | + | 234.0
O=C(Oc1cccc(-n2cnnn2)c1)c1ccccc1Cl | 46.4* | -0.4 | i | 211.2
C[C@@H]1CCCCO[C@H](CN(C)C(=O)Nc2ccccc2)[C@H](C)CN([C@H](C)CO)C(=O)c2cc(NS(=O)(=O)c3cccs3)ccc2O1 | -1.9 | . | . | .
CCn1c(SCC(=O)Nc2cc(C)on2)nnc1-c1ccc(OC)cc1 | 0.3 | 50.1* | i | 316.1
CN1CCN(NC(=O)NC2CCCCC2)CC1 | 40.6* | 4.8 | i | 70.5
SMILES | Casp6 inh | Vif inh | Myeloid diff 2 | T cell HTS
Cc1cc(OC(F)F)ccc1NC(=S)NCCc1ccccc1 | 1.9 | 1.1 | i | 244.2
Fc1ccc(C2Nc3cccc4cccc(c34)N2)cc1 | 1.6 | 1.4 | i | 315.6
CCc1ccc(S(=O)(=O)Nc2cc(SCC(=O)O)c(O)c3ccccc23)cc1 | 67.1* | 8.1 | i | 335.1
COc1ccc(OC)c(N(CC(=O)Nc2ccccc2)S(C)(=O)=O)c1 | 36.6* | 3.4 | i | 268.4
COc1ccc2c(n1)Sc1nc3ccccc3nc1N2 | 13.8 | i | + | 169.4
Cc1nnc(SCC(=O)NC2CCCCCC2)n1N | -16.1 | -9.8 | i | 630.1
